Source: ChEMBL document CHEMBL4393735, “Molecular modelling, synthesis, and biological evaluations of a 3,5-disubstituted isoxazole fatty acid analogue as a PPARα-selective agonist” (Bioorg Med Chem, 2019)
Activity calls are given as the source filed them.

Tests used:
[1] = molecular target: T1, Peroxisome proliferator-activated receptor alpha (Homo sapiens) (UniProt Q07869); experiment: Agonist activity at PPARalpha in human Huh7 cells assessed as PPARA mRNA expression at 50 uM measured after 18 hrs by qRT-PCR analysis; assay type: cell-based
T1 sequence (whole entry): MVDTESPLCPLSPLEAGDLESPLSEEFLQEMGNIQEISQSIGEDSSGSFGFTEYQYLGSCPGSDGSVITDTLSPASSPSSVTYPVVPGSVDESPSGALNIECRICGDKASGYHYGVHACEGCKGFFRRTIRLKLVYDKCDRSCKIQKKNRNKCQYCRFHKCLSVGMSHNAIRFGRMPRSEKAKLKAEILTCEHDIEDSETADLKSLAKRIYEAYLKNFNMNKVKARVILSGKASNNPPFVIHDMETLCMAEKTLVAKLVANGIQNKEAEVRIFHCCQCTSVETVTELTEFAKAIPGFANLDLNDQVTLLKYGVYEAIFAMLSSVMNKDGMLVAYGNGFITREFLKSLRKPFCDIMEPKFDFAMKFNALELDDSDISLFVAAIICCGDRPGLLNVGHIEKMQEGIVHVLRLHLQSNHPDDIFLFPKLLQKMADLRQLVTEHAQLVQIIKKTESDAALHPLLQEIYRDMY
Summary of the method: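 Treatment for 18 h at 50 μM (or 1 μM for the 1 μM agents), DMSO vehicle. Harvested for qPCR. mRNA normalized to TBP by the comparative threshold method, expressed relative to DMSO control. Two biological replicates run in duplicate, mean ± SEM. Primary hepatocytes came from male C57BL/6N mice aged 7–8 weeks, isolated by portal-vein perfusion and digestion, seeded on collagen I and used on day 2. HuH-7 cells were kept in DMEM with 10% FBS and ITS.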

COS-1 = experiment: Cytotoxicity against African green monkey COS1 cells assessed as reduction in cell viability at 10^-3 M by XTT based assay relative to control; details: chlorocebus aethiops, cos-1, 1000 µM
Summary of the method: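 COS-1 cells were treated across the same concentration series as the GAL4 dose-response runs. Cytotoxicity was measured as LDH released into medium (absorbance 492/750 nm) and by XTT viability assay (absorbance 450/690 nm). Results expressed relative to control.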

[2] = molecular target: T2, Peroxisome proliferator-activated receptor gamma (Homo sapiens) (UniProt P37231); experiment: Agonist activity at full length human FLAG-taggedGAL4-DBD fused PPARgamma LBD (205 to 505 residues) expressed in COS1 cells at 25 to 50 uM measured after 18 hrs by dual luciferase reporter gene assay; assay type: cell-based
T2 sequence (whole entry): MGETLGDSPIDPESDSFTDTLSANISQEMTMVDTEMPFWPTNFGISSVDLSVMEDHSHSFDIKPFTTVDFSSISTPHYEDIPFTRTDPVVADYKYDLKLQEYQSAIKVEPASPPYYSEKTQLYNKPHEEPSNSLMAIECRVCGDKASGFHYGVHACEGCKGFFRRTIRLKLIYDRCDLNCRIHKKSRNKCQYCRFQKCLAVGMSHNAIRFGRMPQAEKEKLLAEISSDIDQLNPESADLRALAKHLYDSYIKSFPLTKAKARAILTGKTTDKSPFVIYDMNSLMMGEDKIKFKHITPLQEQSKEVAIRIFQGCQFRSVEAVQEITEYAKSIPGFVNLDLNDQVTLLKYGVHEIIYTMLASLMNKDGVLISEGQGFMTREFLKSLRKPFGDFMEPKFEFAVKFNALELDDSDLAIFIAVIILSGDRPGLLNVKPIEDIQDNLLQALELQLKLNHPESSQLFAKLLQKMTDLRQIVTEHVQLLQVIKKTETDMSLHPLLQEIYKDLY
Summary of the method: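 COS-1 cells were transfected using Lipofectamine 2000 with GAL4-DBD–human NR-LBD plasmid, a 5×UAS-SV40 firefly luciferase reporter and pRL-CMV. After 6 h, cells were treated with 0, 25 or 50 μM in 0.1% DMSO (final) for 18 h. Firefly signal was normalized to Renilla, then to DMSO control and GAL4-only. Three biological replicates in quadruplicate, mean ± SEM, two-way ANOVA with Bonferroni.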

[3] = molecular target: T1, Peroxisome proliferator-activated receptor alpha (Homo sapiens); experiment: Agonist activity at full length human FLAG-tagged GAL4-DBD fused PPARalpha LBD (168 to 468 residues) expressed in COS1 cells at 25 to 50 uM measured after 18 hrs by dual luciferase reporter gene assay relative to pirinixic acid; assay type: cell-based
Summary of the method: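 COS-1 cells were transfected with GAL4-DBD–PPARα-LBD, a 5×UAS luciferase reporter and a Renilla control. After 6 h, cells were treated with 0, 25 or 50 μM test compound or pirinixic acid in 0.1% DMSO (final) for 18 h. Dual-luciferase read-out, firefly/Renilla ratio, normalized to DMSO control and GAL4.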

SGBS [4] = experiment: Upregulation of FABP4 gene expression in human preadipocyte derived from Simpson-Golabi-Behmel syndrome (SGBS) patient at 25 uM measured for 12 days by qRT-PCR analysis; assay type: functional, cell-based
Summary of the method: (§1)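 SGBS cells were differentiated with serum-free induction medium containing 25 μM test agent, 2 μM rosiglitazone or 0.1% DMSO from day 0. IBMX and dexamethasone were removed on day 4 and medium was renewed on day 8. RNA was taken on days 0, 4, 8 and 12 for qPCR, normalized to TBP and to day 0. At least three biological replicates in duplicate, two-way ANOVA with Bonferroni.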

SGBS [5] = experiment: Upregulation of ADIPOQ gene expression in human preadipocyte derived from Simpson-Golabi-Behmel syndrome (SGBS) patient at 25 uM measured for 12 days by qRT-PCR analysis; assay type: functional, cell-based; summary of the method: as §1
[6] = molecular target: T1, Peroxisome proliferator-activated receptor alpha (Homo sapiens); experiment: Agonist activity at full length human FLAG-tagged GAL4-DBD fused PPARalpha LBD (168 to 468 residues) expressed in COS1 cells transfected with hRXRalpha and pGL3-CPT1AInt PPRE mutant assessed as CPT1A mRNA level at 50 uM measured after 18 hrs by dual luciferase reporter gene assay; assay type: cell-based
Summary of the method: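 COS-1 cells were transfected with full-length human PPARα (or PPARγ) plus RXRα expression plasmids, with a wild-type or PPRE-mutated CPT1A-intronic (or PLIN1) luciferase reporter and pRL-CMV. Cells were treated with 50 μM in 0.1% DMSO (final) for 18 h. Dual-luciferase read-out normalized to DMSO control. Three biological replicates in quadruplicate, mean ± SEM.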

SGBS [7] = experiment: Upregulation of CEBPA gene expression in human preadipocyte derived from Simpson-Golabi-Behmel syndrome (SGBS) patient at 25 uM measured for 12 days by qRT-PCR analysis; assay type: functional, cell-based; summary of the method: as §1

- Activity [1]: inactive
- Activity [2]: inactive
- fold change (FC) [3]: 2.5
- Activity [6]: inactive
SMILES: CCCCCCCc1cc(CCCCCC(=O)O)no1
- Activity (COS-1): 40%
- Activity (SGBS [4]): Active
- Activity (SGBS [5]): Active
- Activity (SGBS [7]): Active
